Experimental data from ChEMBL document CHEMBL1124925, “Anticandidal properties of N3-(4-methoxyfumaroyl)-L-2,3-diaminopropanoic acid oligopeptides” (1990).
Converted amounts (≈) assume the structure as drawn. Non-standard residues stand in square brackets, D forms with d. Residues, ends and D or L forms follow the SMILES beside them. *: point of attachment. Fumaryl(OMe) = COC(=O)/C=C/C(=O)*; Dap = NC[C@H](N)C(=O)O

What was measured:
[1] = system: Candida albicans; test: In vitro antifungal activity against Candida albicans ATCC 26278.; type: functional
Method in brief: (§1)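 MIC by serial dilution in liquid YNB medium containing sodium glutamate, inoculated at 10^4 cells/mL; growth read turbidimetrically at 660 nm after 24 h at 30 °C. Strains were 16 fresh clinical isolates collected at the Medical Academy of Gdansk plus standard strain ATCC 26278.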

[2] = system: Candida albicans; test: In vitro antifungal activity against 16 clinical strains of Candida albicans.; type: functional; method in brief: as §1
[3] = system: Candida albicans; test: Tested for its intracellular cleavage rate in Candida albicans ATCC 26278.; type: functional
Method in brief: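 Cell-free extract came from cells grown overnight on Sabouraud medium at 30 °C with vigorous shaking. Cells were washed and extracted in 0.05 M phosphate buffer, pH 6.5; protein was measured by Lowry (Layne modification). Peptides at 200 μM in 0.005 M phosphate buffer were incubated with extract at 30 °C for 30 min. Samples were taken every 10 min and released amino acid was measured by Cd-ninhydrin.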

[4] = system: Saccharomyces cerevisiae; test: In vitro antifungal activity against Saccharomyces cerevisiae ATCC 9763.; type: functional
[5] = system: Candida albicans; test: Tested for its rate of transport in Candida albicans ATCC 26278.; type: functional
[6] = system: Candida epidermidis; test: In vitro antifungal activity against Candida epidermidis OBS 6023.
[7] = system: Saccharomyces cerevisiae; test: Tested in vitro for antifungal activity against Saccharomyces cerevisiae ATCC 9763.; type: functional
[8] = system: Candida epidermidis; test: In vitro antifungal activity against Candida epidermidis OBS 6023.; remark: listed apart in the source
[9] = system: Saccharomyces cerevisiae; test: In vitro for antifungal activity against Saccharomyces cerevisiae ATCC 9763.; type: functional

Row | Compound | MIC [1] | MIC [2] | Cleavage rate [3] | MIC [4] | Transport rate [5] | MIC [6] | MIC [7] | MIC [8] | MIC [9]
1 | COC(=O)/C=C/C(=O)NCC(N)C(=O)N[C@@H](CCSC)C(=O)N[C@@H](CNC(=O)/C=C/C(=O)OC)C(=O)O (some centres undefined) | 0.75 µg/mL (≈ 1.37 µM) | 0.25 µg/mL (≈ 0.458 µM) | 3 nM/min/mg | 150 µg/mL (≈ 275 µM) | 1.4 nM/min/mg | 75 µg/mL (≈ 137 µM) | – | – | –
2 | COC(=O)/C=C/C(=O)NC[C@H](NC(=O)[C@H](C)N)C(=O)N[C@@H](C)C(=O)O | 0.75 µg/mL (≈ 2.09 µM) | 0.25 µg/mL (≈ 0.698 µM) | 5.4 nM/min/mg | 37.5 µg/mL (≈ 105 µM) | 0.9 nM/min/mg | 80 µg/mL (≈ 223 µM) | – | – | –
3 | COC(=O)/C=C/C(=O)NC[C@H](NC(=O)[C@H](C)NC(=O)[C@@H](N)CCSC)C(=O)O | 0.75 µg/mL (≈ 1.79 µM) | 0.25 µg/mL (≈ 0.597 µM) | 15.2 nM/min/mg | 7.5 µg/mL (≈ 17.9 µM) | – | 125 µg/mL (≈ 299 µM) | – | – | –
4 | COC(=O)/C=C/C(=O)NC[C@H](NC(=O)[C@H](CCSC)NC(=O)[C@@H](N)CCSC)C(=O)O | 0.25 µg/mL (≈ 0.522 µM) | 0.1 µg/mL (≈ 0.209 µM) | 4.9 nM/min/mg | – | – | 125 µg/mL (≈ 261 µM) | 37.5 µg/mL (≈ 78.4 µM) | – | –
5 | COC(=O)/C=C/C(=O)NC[C@H](NC(=O)[C@H](N)CCSC)C(=O)N[C@H](CCSC)C(=O)O | – | – | – | – | 2 nM/min/mg | – | – | – | –
6 | COC(=O)/C=C/C(=O)NC[C@H](NC(=O)[C@H](CCSC)NC(=O)[C@H](CCSC)NC(=O)[C@@H](N)CNC(=O)/C=C/C(=O)OC)C(=O)O | 0.25 µg/mL (≈ 0.369 µM) | 0.25 µg/mL (≈ 0.369 µM) | 5.8 nM/min/mg | 75 µg/mL (≈ 111 µM) | – | 75 µg/mL (≈ 111 µM) | – | – | –
7 | COC(=O)/C=C/C(=O)NC[C@H](NC(=O)[C@@H](CCSC)NC(=O)[C@@H](CCSC)NC(=O)[C@@H](N)CNC(=O)/C=C/C(=O)OC)C(=O)O | – | – | – | – | 1.2 nM/min/mg | – | – | – | –
8 | COC(=O)/C=C/C(=O)NC[C@H](NC(=O)[C@H](CNC(=O)/C=C/C(=O)OC)NC(=O)[C@@H](N)CCSC)C(=O)O | 0.75 µg/mL (≈ 1.37 µM) | 0.25 µg/mL (≈ 0.458 µM) | 10 nM/min/mg | 150 µg/mL (≈ 275 µM) | – | 125 µg/mL (≈ 229 µM) | – | – | –
9 | CCC[C@H](NC(=O)[C@@H](N)CCSC)C(=O)N[C@@H](CNC(=O)/C=C/C(=O)OC)C(=O)O | 0.125 µg/mL (≈ 0.28 µM) | 0.05 µg/mL (≈ 0.112 µM) | 17.3 nM/min/mg | 7.5 µg/mL (≈ 16.8 µM) | – | 130 µg/mL (≈ 291 µM) | – | – | –
10 | COC(=O)/C=C/C(=O)NC[C@H](NC(=O)[C@H](CCSC)NC(=O)[C@H](CCSC)NC(=O)[C@H](CCSC)NC(=O)[C@@H](N)CCSC)C(=O)O (H-MMMM[Dap](Fumaryl(OMe))-OH) | 0.5 µg/mL (≈ 0.675 µM) | 0.25 µg/mL (≈ 0.337 µM) | 18.6 nM/min/mg | 37.5 µg/mL (≈ 50.6 µM) | – | – | – | 75 µg/mL (≈ 101 µM) | –
11 | COC(=O)/C=C/C(=O)NC[C@H](NC(=O)[C@H](CCSC)NC(=O)[C@H](CCSC)NC(=O)[C@@H](N)CCSC)C(=O)O (H-MMM[Dap](Fumaryl(OMe))-OH) | 0.75 µg/mL (≈ 1.23 µM) | 0.25 µg/mL (≈ 0.41 µM) | 23.7 nM/min/mg | 100 µg/mL (≈ 164 µM) | – | 75 µg/mL (≈ 123 µM) | – | – | –
12 | COC(=O)/C=C/C(=O)NC[C@H](N)C(=O)N[C@@H](CCSC)C(=O)N[C@@H](C)C(=O)O | 0.25 µg/mL (≈ 0.597 µM) | 0.1 µg/mL (≈ 0.239 µM) | 4.9 nM/min/mg | 15 µg/mL (≈ 35.8 µM) | – | 50 µg/mL (≈ 119 µM) | – | – | –
13 | COC(=O)/C=C/C(=O)NC[C@H](NC(=O)[C@@H](N)CCSC)C(=O)N[C@@H](CCSC)C(=O)O | 0.3 µg/mL (≈ 0.627 µM) | 0.15 µg/mL (≈ 0.313 µM) | 4.8 nM/min/mg | 50 µg/mL (≈ 104 µM) | – | 110 µg/mL (≈ 230 µM) | – | – | –
14 | CCC[C@H](NC(=O)[C@@H](N)CCCCN)C(=O)N[C@@H](CNC(=O)/C=C/C(=O)OC)C(=O)O | 0.025 µg/mL (≈ 0.0564 µM) | 0.01 µg/mL (≈ 0.0225 µM) | 51 nM/min/mg | – | – | 125 µg/mL (≈ 282 µM) | – | – | –
15 | CCC[C@H](NC(=O)[C@H](CNC(=O)/C=C/C(=O)OC)NC(=O)[C@@H](N)CCC)C(=O)O | 0.05 µg/mL (≈ 0.121 µM) | 0.01 µg/mL (≈ 0.0241 µM) | 8.9 nM/min/mg | – | 2.9 nM/min/mg | 125 µg/mL (≈ 302 µM) | – | – | 50 µg/mL (≈ 121 µM)
